Measurements as given in ChEMBL document CHEMBL4689842, “EUbOPEN Chemogenomics Library wave 1” (2021).
Several values for one entry are separate records, joined by “and”; a condition that tells them apart may be missing. Identical values can stand only once.

Tested on: U2OS
Experiment: Multiplex assay against U2OS
Type: toxicity, cell-based
Settings: human
How it was run: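 Values for tubulin, mitochondrial-mass and membrane-permeability phenotypes are per cents of cells with healthy nuclei. These cells were identified by CellPathfinder machine-learning gating of live cells that had been stained at seeding with Hoechst33342, BioTracker Green Microtubule Cytoskeleton Dye, MitoTracker Red and Annexin V Alexa Fluor 680 and imaged on a CQ1 microscope at 37°C and 5% CO2 after compound addition. The gating first set Hoechst high-intensity objects apart from normal cells, then split normal cells into healthy, pyknosed or fragmented nuclei, and pyknosed cells into mitotic or apoptotic.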

[1] = 12 h, 1 µM, compound concentration 1 uM, replicate 1
[2] = 12 h, 1 µM, compound concentration 1 uM, replicate 2
[3] = 12 h, 10 µM, compound concentration 10 uM, replicate 1
[4] = 12 h, 10 µM, compound concentration 10 uM, replicate 2
[5] = 24 h, 1 µM, compound concentration 1 uM, replicate 1
[6] = 24 h, 1 µM, compound concentration 1 uM, replicate 2
[7] = 24 h, 10 µM, compound concentration 10 uM, replicate 1
[8] = 24 h, 10 µM, compound concentration 10 uM, replicate 2
[9] = 48 h, 10 µM, compound concentration 10 uM, replicate 1
[10] = 48 h, 10 µM, compound concentration 10 uM, replicate 2

## CCOC(=O)Nc1cc(-c2ccc(C)c(NS(C)(=O)=O)c2)nn2c(C)nnc12
[1]
  Population Apoptotic (%): 83%
  Population Fragmented Nuclei (%): 7%
  Population Healthy Nuclei (%): 89%
  Population Hoechst High Intensity Objects (%): 2%
  Population Membrane Permeable-Phenotype (%): 9%
  Population Mitochondria Different-Phenotype (%): 27%
  Population Mitotic Cells (%): 16%
  Population Normal (%): 97%
  Population Pyknosed Nuclei (%): 3%
  Population Tubulin-Different-Phenotype (%): 26%
  Total Cell Count: 184
[2]
  Population Apoptotic (%): 100%
  Population Fragmented Nuclei (%): 11%
  Population Healthy Nuclei (%): 88%
  Population Hoechst High Intensity Objects (%): 11%
  Population Membrane Permeable-Phenotype (%): 7%
  Population Mitochondria Different-Phenotype (%): 31%
  Population Mitotic Cells (%): 0%
  Population Normal (%): 88%
  Population Pyknosed Nuclei (%): 0%
  Population Tubulin-Different-Phenotype (%): 47%
  Total Cell Count: 152
[3]
  Population Apoptotic (%): 36% and 50%
  Population Fragmented Nuclei (%): 7% and 3%
  Population Healthy Nuclei (%): 85% and 87%
  Population Hoechst High Intensity Objects (%): 4% and 3%
  Population Membrane Permeable-Phenotype (%): 2% and 7%
  Population Mitotic Cells (%): 63% and 50%
  Population Normal (%): 95% and 96%
  Population Pyknosed Nuclei (%): 7% and 8%
  Total Cell Count: 284 and 216
[4]
  Population Fragmented Nuclei (%): 8% and 6%
  Population Healthy Nuclei (%): 86% and 89%
  Population Hoechst High Intensity Objects (%): 2% and 10%
  Population Membrane Permeable-Phenotype (%): 0% and 6%
  Population Mitochondria Different-Phenotype (%): 11% and 29%
  Population Mitotic Cells (%): 60% and 100%
  Population Normal (%): 97% and 89%
  Population Pyknosed Nuclei (%): 5% and 3%
  Population Tubulin-Different-Phenotype (%): 89% and 30%
  Total Cell Count: 101 and 206
[5]
  Population Apoptotic (%): 22%
  Population Fragmented Nuclei (%): 7%
  Population Healthy Nuclei (%): 88%
  Population Hoechst High Intensity Objects (%): 2%
  Population Mitochondria Different-Phenotype (%): 32%
  Population Mitotic Cells (%): 77%
  Population Normal (%): 97%
  Population Pyknosed Nuclei (%): 3%
  Population Tubulin-Different-Phenotype (%): 32%
  Total Cell Count: 257
[6]
  Population Apoptotic (%): 20%
  Population Fragmented Nuclei (%): 9%
  Population Healthy Nuclei (%): 84%
  Population Hoechst High Intensity Objects (%): 7%
  Population Membrane Permeable-Phenotype (%): 4%
  Population Mitochondria Different-Phenotype (%): 34%
  Population Mitotic Cells (%): 80%
  Population Normal (%): 92%
  Population Pyknosed Nuclei (%): 5%
  Population Tubulin-Different-Phenotype (%): 59%
  Total Cell Count: 195
[7]
  Population Fragmented Nuclei (%): 5%
  Population Healthy Nuclei (%): 87% and 93%
  Population Hoechst High Intensity Objects (%): 3% and 1%
  Population Membrane Permeable-Phenotype (%): 1% and 4%
  Population Mitochondria Different-Phenotype (%): 11% and 18%
  Population Mitotic Cells (%): 88% and 33%
  Population Normal (%): 96% and 98%
  Population Pyknosed Nuclei (%): 7% and 3%
  Total Cell Count: 378 and 305
[8]
  Population Apoptotic (%): 28% and 53%
  Population Fragmented Nuclei (%): 3% and 7%
  Population Healthy Nuclei (%): 90% and 86%
  Population Hoechst High Intensity Objects (%): 2% and 9%
  Population Membrane Permeable-Phenotype (%): 0% and 5%
  Population Mitochondria Different-Phenotype (%): 16% and 30%
  Population Mitotic Cells (%): 71% and 46%
  Population Normal (%): 97% and 90%
  Population Pyknosed Nuclei (%): 5% and 6%
  Population Tubulin-Different-Phenotype (%): 96% and 35%
  Total Cell Count: 137 and 273
[9]
  Population Apoptotic (%): 36%
  Population Fragmented Nuclei (%): 5%
  Population Healthy Nuclei (%): 91%
  Population Hoechst High Intensity Objects (%): 1%
  Population Mitochondria Different-Phenotype (%): 10%
  Population Mitotic Cells (%): 63%
  Population Normal (%): 98%
  Population Pyknosed Nuclei (%): 3%
  Population Tubulin-Different-Phenotype (%): 98%
  Total Cell Count: 662
[10]
  Population Apoptotic (%): 17%
  Population Fragmented Nuclei (%): 2%
  Population Healthy Nuclei (%): 90%
  Population Hoechst High Intensity Objects (%): 2%
  Population Membrane Permeable-Phenotype (%): 0%
  Population Mitochondria Different-Phenotype (%): 12%
  Population Mitotic Cells (%): 82%
  Population Normal (%): 97%
  Population Pyknosed Nuclei (%): 6%
  Population Tubulin-Different-Phenotype (%): 91%
  Total Cell Count: 261
